From PubChem BioAssay AID504414 (Broad Institute, 2011)
Among all 330,000 compounds or so, about 55 (0.02%) were called active.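 Rule for the calls: active = highest replicate inhibition of at least 40%; inactive = the rest.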 The full list was thinned out, with actives kept by preference.

biological target: Golgi-associated PDZ and coiled-coil motif-containing protein (Homo sapiens) (UniProt Q9HD26); assay: CAL PDZ peptide-binding inhibitors, primary screen, biochemical, fluorescence polarization, Cer-tagged CAL PDZ, HTS (AID 504414); settings: purified CAL PDZ, TMR-peptide fluorescence polarization, 1 h; at 20 µM; stronger effect = higher value;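 note: plate controls were DMSO neutral control wells for no effect and unlabeled competitor peptide control wells for full effect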
Method in brief: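 Material: tagged CAL PDZ protein CerCALP, purified; buffer or medium: sodium phosphate/NaCl buffer pH 7.4 with TCEP, IgG, Thesit; also added: fluorescent TMR peptide probe; schedule: 1 h incubation at room temperature before polarization reading; technique: fluorescence polarization from S- and P-plane intensities, G-factor corrected; control set: unlabelled peptide and DMSO controls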

| SMILES | inhibition |
| --- | --- |
| CC(C)(C)NC(=O)CN(C(=O)c1csnn1)c1ccccc1-c1ccccc1 | -2.13% (inactive) |
| CCN(CC)S(=O)(=O)c1cccc(-c2n[nH]c(=S)n2/N=C/c2ccc(C(=O)OC)cc2)c1 | -1.46% (inactive) |
| O=C(Nc1ccc2c(c1)nc1n2CCCCC1)c1cc(S(=O)(=O)N2CCOCC2)ccc1Cl | -2.81% (inactive) |
| CN(CCO)S(=O)(=O)c1ccc2c(c1)C(=O)c1cc(S(=O)(=O)N(C)CCO)ccc1-2 | -0.349% (inactive) |
| O=C1COc2c1ccc(O)c2O | -0.377% (inactive) |
| Cc1cccc(N2Cc3ccccc3C2=NC(=O)c2ccc(Cl)nc2)c1 | -3% (inactive) |
| COC(=O)[C@H]1Cc2cnoc2C[C@]1(C)C(=O)O | -1.94% (inactive) |
| CCn1nc(C(=O)Nc2ccc(N3CCOCC3)cc2)c2ccccc2c1=O | -1.35% (inactive) |
| CC(C(=O)N(C)CC(=O)Nc1ccccc1C(F)(F)F)N1C(=O)c2ccccc2C1=O (configuration not stated) | -0.0605% (inactive) |
| CCOc1cc(CNCCN(C)C)c(Cl)cc1OCC(=O)NCCc1ccccc1 | -2.91% (inactive) |
| CC(C)c1cc(N=O)cc(C(C)C)c1O | -0.56% (inactive) |
| CCOc1ccc2sc(NS(=O)(=O)c3ccc(N)cc3)nc2c1 | -2.52% (inactive) |
| COc1ccc2c(c1)c(=Cc1ccc(N(C)C)cc1)c1cc(-c3ccccc3)[n+](C)n12 | 32% (inactive) |
| CCOC(=O)N1CCN(S(=O)(=O)N2CCCC(C(=O)NCCCN3CCC(C)CC3)C2)CC1 (configuration not stated) | -1.6% (inactive) |
| CCC(C(=O)NC1CCCCC1)N(C(=O)c1snc(C(N)=O)c1N)c1ccc(OC)cc1OC (configuration not stated) | -1.96% (inactive) |
| Nn1c(SCc2ccccc2)nnc1C1CCCCC1 | -0.356% (inactive) |
| CCOC(=O)c1nc(-c2ccc3c(c2)OCO3)[nH]c1C | -0.475% (inactive) |
| O=C(C1CC(=O)N(C2CCCCC2)C1)N1CCN(c2ccccc2)CC1 (configuration not stated) | -3.07% (inactive) |
| Cc1ccc2cc(C)c(N3CCC(C)CC3)nc2c1 | 1.11% (inactive) |

| SMILES | inhibition |
| --- | --- |
| CCCCN(C)c1ccc([N+](=O)[O-])cc1 | -3.03% (inactive) |
| Cc1onc(-c2c(F)cccc2Cl)c1C(=O)OCC(=O)N1C(C)CCCC1C (configuration not stated) | -0.828% (inactive) |
| CC(=O)CCS(=O)(=O)c1ccc(C)c(C)c1 | 0.503% (inactive) |
| COCCNC(=O)/C(C#N)=C/c1nc(N(C)C)n(-c2ccc(F)cc2)c1Cl | -6.48% (inactive) |
| Clc1c(OCCCn2ccnc2)ccc2ccccc12 | -0.854% (inactive) |
| Cc1cc(C)c(C#N)c(Nc2cccc(Br)c2)n1 | -0.811% (inactive) |
| O=S(=O)(c1ccc(Cl)cc1)N1CCCN(c2ccc(C(F)(F)F)cn2)CC1 | -1.87% (inactive) |
| CC(C)(C)C(=O)N(Cc1ccccc1)c1ccccn1 | 0.0459% (inactive) |
| Cc1ccccc1N1C(=O)C2ON(c3ccccc3)C(c3ccncc3)C2C1=O (configuration not stated) | -1.2% (inactive) |
| Cc1c[n+]([O-])ccc1[N+](=O)[O-] | 0.378% (inactive) |
| Cc1c(C(=O)N2CCCC2)c(S(=O)(=O)NCC(C)c2ccccc2)c(C)n1C (configuration not stated) | -2.4% (inactive) |
| NS(=O)(=O)c1ccc(CCNC(=O)c2ccc(Cl)c(S(=O)(=O)N3CCCCCC3)c2)cc1 | -0.205% (inactive) |
| C[C@@H]1C(c2ccc(F)cc2)=NN(c2ccc(Br)cc2)[C@H]1C(=O)N1CCOC1=O | -0.314% (inactive) |
| COc1ccc(-c2c(C)nn3c(N4CCC(C(=O)N5CCCCC5)CC4)cc(C)nc23)cc1OC | 0.851% (inactive) |
| COC(=O)c1cc(NC2c3ccccc3C(=O)N2c2ccc(Cl)cn2)cc(C(=O)OC)c1 (configuration not stated) | 1.56% (inactive) |
| COc1ccc(-n2nc(C(=O)NCC(=O)N3CCC(C(N)=O)CC3)c3ccccc3c2=O)cc1OC | 0.6% (inactive) |
| CN(C)S(=O)(=O)c1ccc(N/C=C(\[N+](=O)[O-])S(=O)(=O)c2ccccc2)cc1 | 0.264% (inactive) |
| O=C(/C=C/c1ccccc1[N+](=O)[O-])OCC(=O)N1CCCC1 | -0.608% (inactive) |
| CN(CCc1cn[nH]c1)C(=O)CC1C(=O)NCCN1Cc1cccc(Oc2ccccc2)c1 (configuration not stated) | 0.0148% (inactive) |

| SMILES | inhibition |
| --- | --- |
| CC(=O)c1ccc(NC(=O)C(C)OC(=O)c2ccc(NS(=O)(=O)c3ccc4[nH]c(=O)[nH]c4c3)cc2)cc1 (configuration not stated) | 1.56% (inactive) |
| CCOCCCN(C)C1CCN(C(=O)c2oc3ccccc3c2NC(=O)Cc2cccc([N+](=O)[O-])c2)CC1 | -0.742% (inactive) |
| S=c1[nH]cc(-c2ccc(Cl)cc2)n1-c1ccccc1 | -1.13% (inactive) |
| O=C(NCCCN1CCCC1=O)c1cccc(S(=O)(=O)NCc2ccccc2)c1 | -2.23% (inactive) |
| Cc1ccn2c(c1)nc(=O)c1cc(S(=O)(=O)N3CCC(C)CC3)ccc12 | -0.295% (inactive) |
| CCn1c(SCCC(C)C)nnc1-c1c[nH]c2ccccc12 | 0.439% (inactive) |
| CN(C)S(=O)(=O)Oc1ccccc1C(=O)Nc1ccccc1Cl | -2.53% (inactive) |
| COc1ccc(CCN(C)C(=O)C23CC4CC(CC(Cl)(C4)C2)C3)cc1OC | -1.39% (inactive) |
| CCOCCCNC(=O)C(NC(=O)CNC(=O)c1ccccc1)c1ccc(OC)cc1 (configuration not stated) | -0.316% (inactive) |
| CC1CCCN(C(=O)Cn2c(=O)oc3ccccc32)C1 (configuration not stated) | 0.481% (inactive) |
| CC(C)(C)c1cc(=O)n2c(nc3ccccc32)[nH]1 | -2.22% (inactive) |
| CC(C)=CCCC1(C)C=Cc2c(ccc3c2[nH]c2cc(O)c(C)cc23)O1 (configuration not stated) | 0.0711% (inactive) |
| CCOc1ccccc1-n1c(SCC(=O)N2CCCC2)nnc1-c1ccoc1C | -1.83% (inactive) |
| Cc1ccccc1OCCC(=O)OCC(=O)NCCc1ccc(S(N)(=O)=O)cc1 | -0.918% (inactive) |
| CCCCCc1nnc(NC(=O)c2ccc(=O)n(C)n2)s1 | 176% (active) |
| O=C(/C=C/Nc1ccc(S(=O)(=O)Nc2cnc3ccccc3n2)cc1)c1cccnc1 | -1.99% (inactive) |
| Cc1ccc(C(=O)NNC(=O)OC(C)(C)C)c(Cl)c1 | -1.58% (inactive) |
| Cc1ccc(NC(=O)CN2C(=O)NC(C)(c3ccc(Cl)cc3)C2=O)c(Br)c1 (configuration not stated) | -4.23% (inactive) |
| COc1cc2ccccc2cc1C(=O)Nc1ccc(NC(=O)c2cccs2)cc1 | -1.38% (inactive) |
